Experimental data as given in ChEMBL document CHEMBL1926656, “Cyclopeptide Alkaloids from Ziziphus apetala” (J Nat Prod, 2011).
Calls of active or inactive are those of the source. The rule behind the calls is not given here.

Experiments:
[1] = system: HeLa; assay: Cytotoxicity against human HeLa cells; type: functional, cell-based
[2] = system: BGC-823; assay: Cytotoxicity against human BGC823 cells; type: functional, cell-based
[3] = molecular target: 11-beta-hydroxysteroid dehydrogenase 1 (Mus musculus, UniProt P50172); assay: Inhibition of mouse 11beta-HSD1 expressed in human HEK293 cells assessed as conversion of [3H]cortisone to [3H]cortisol by scintillation proximity assay; type: cell-based
11-beta-hydroxysteroid dehydrogenase 1 (Mus musculus, UniProt P50172), sequence (P50172 whole entry): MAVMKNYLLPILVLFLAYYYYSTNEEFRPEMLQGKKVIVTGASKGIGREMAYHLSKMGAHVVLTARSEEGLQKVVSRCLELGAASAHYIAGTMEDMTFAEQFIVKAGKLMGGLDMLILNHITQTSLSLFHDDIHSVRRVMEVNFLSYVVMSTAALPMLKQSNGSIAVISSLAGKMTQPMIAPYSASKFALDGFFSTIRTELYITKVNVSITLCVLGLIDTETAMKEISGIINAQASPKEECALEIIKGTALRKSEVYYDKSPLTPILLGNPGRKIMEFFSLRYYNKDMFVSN
Method in brief: (§1)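 Full-length human or mouse 11β-HSD1 cDNA in pcDNA3, stably expressed in HEK-293 cells selected with 700 μg/mL G418; microsomal fraction used as enzyme. Microsomes incubated with NADPH and [3H]cortisone; [3H]cortisol product captured by monoclonal antibody on protein A-coated SPA beads. Glycyrrhizinic acid positive control. IC50 as mean ± SD, n = 3.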

[4] = molecular target: 11-beta-hydroxysteroid dehydrogenase 1 (Homo sapiens, UniProt P28845); assay: Inhibition of human 11beta-HSD1 expressed in human HEK293 cells assessed as conversion of [3H]cortisone to [3H]cortisol by scintillation proximity assay; type: cell-based; method in brief: as §1
11-beta-hydroxysteroid dehydrogenase 1 (Homo sapiens, UniProt P28845), sequence (P28845 whole entry): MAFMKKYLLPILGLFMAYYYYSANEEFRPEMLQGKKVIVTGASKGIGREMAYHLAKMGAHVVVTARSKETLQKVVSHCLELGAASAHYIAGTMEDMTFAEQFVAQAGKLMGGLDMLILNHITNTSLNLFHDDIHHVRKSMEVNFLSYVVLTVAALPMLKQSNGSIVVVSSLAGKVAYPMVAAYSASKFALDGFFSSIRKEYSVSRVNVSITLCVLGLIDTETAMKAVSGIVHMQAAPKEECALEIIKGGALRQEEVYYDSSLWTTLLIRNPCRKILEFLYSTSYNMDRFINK

Structure (SMILES)	Activity [1]	Activity [2]	IC50 [3] [µM]	IC50 [4] [µM]
CC(C)[C@H](NC(=O)[C@@H](C)[N+](C)(C)[O-])C(=O)N1CC[C@@H]2Oc3ccc(cc3)/C=C\NC(=O)[C@H](Cc3ccccc3)NC(=O)[C@H]21	inactive	inactive	–	–
CC1(C)[C@@H](O[C@H]2O[C@H](C(=O)O)[C@@H](O)[C@H](O)[C@H]2O[C@@H]2O[C@H](C(=O)O)[C@@H](O)[C@H](O)[C@H]2O)CC[C@]2(C)[C@H]3C(=O)C=C4[C@@H]5C[C@@](C)(C(=O)O)CC[C@]5(C)CC[C@@]4(C)[C@]3(C)CC[C@@H]12 [GLYCYRRHIZIN]	–	–	0.0295	0.0186
CC(C)[C@@H](C(=O)N1CC[C@@H]2Oc3ccc(cc3)/C=C\NC(=O)[C@H](Cc3ccccc3)NC(=O)[C@H]21)N1CN(C)[C@@H](C)C1=O	inactive	inactive	–	–
CC(C)[C@H](NC(=O)[C@H](C)N(C)C)C(=O)N1CC[C@@H]2Oc3ccc(cc3)/C=C\NC(=O)[C@H](Cc3ccccc3)NC(=O)[C@H]21 [MAURITINE A]	inactive	inactive	54.2	90.3
CC(C)[C@H](NC(=O)[C@@H](C)N(C)C)C(=O)N1CC[C@@H]2Oc3ccc(cc3)/C=C\NC(=O)[C@H](Cc3ccccc3)NC(=O)[C@H]21	inactive	inactive	–	–
CN[C@@H](C)C(=O)N[C@H](C(=O)N1CC[C@@H]2Oc3ccc(cc3)/C=C\NC(=O)[C@H](Cc3ccccc3)NC(=O)[C@H]21)C(C)C	inactive	inactive	–	–
CC(C)[C@H](NC(=O)[C@H](C)[N+](C)(C)[O-])C(=O)N1CC[C@@H]2Oc3ccc(cc3)/C=C\NC(=O)[C@H](Cc3ccccc3)NC(=O)[C@H]21	inactive	inactive	–	–
C/C(=N/O)C(=O)N[C@H](C(=O)N1CC[C@@H]2Oc3ccc(cc3)/C=C\NC(=O)[C@H](Cc3ccccc3)NC(=O)[C@H]21)C(C)C	inactive	inactive	–	–
CC(C)[C@H](NC(=O)C(C)N(C)C=O)C(=O)N1CC[C@@H]2Oc3ccc(cc3)/C=C\NC(=O)[C@H](Cc3ccccc3)NC(=O)[C@H]21 (stereo not given in full)	inactive	inactive	–	–
